Source: PubChem
Hits are enriched below; roughly 3% of the tested compounds scored in any of these assays.
SENP6 inh – blocks the human protease SENP6 | inhibition, % at 10 µM | Recombinant SENP6 catalytic domain, aminoluciferin luminescence | Q9GZR1 | 330,000 compounds, 1.8% hits;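 active means inhibition above about 50% at the single tested dose, limit read from the data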;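 further: plate controls were DMSO wells with enzyme for no effect and DMSO wells lacking enzyme for full effect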
SENP7 inh – SENP7 protease inhibition; inhibition, % at 5 µM; 330,000 compounds, 1.5% hits; Q9BQF6; recombinant SENP7, Z-RLRGG-aminoluciferin luminescence, 40 min;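 active means inhibition above about 50% at the single test dose, limit read from the data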;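 further: plate controls were DMSO with enzyme for no effect and no enzyme buffer wells for full effect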
Target sequence (Q9BQF6 706-1050 limits assumed): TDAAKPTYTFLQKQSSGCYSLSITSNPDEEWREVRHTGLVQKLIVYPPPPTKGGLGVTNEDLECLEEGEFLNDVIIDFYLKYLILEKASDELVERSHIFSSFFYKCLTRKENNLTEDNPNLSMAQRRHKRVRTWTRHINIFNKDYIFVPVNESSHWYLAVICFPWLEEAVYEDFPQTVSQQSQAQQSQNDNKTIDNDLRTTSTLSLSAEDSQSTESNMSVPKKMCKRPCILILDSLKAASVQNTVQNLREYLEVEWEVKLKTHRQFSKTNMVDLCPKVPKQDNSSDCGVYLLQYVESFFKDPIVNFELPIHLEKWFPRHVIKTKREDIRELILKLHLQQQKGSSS
Apaf-1 inh – inhibitors of human Apaf-1 apoptosome; inhibition, % at 20 µM; AID 489030; O14727; reconstituted apoptosome caspase-3 activity, DEVD-Rh110 fluorescence; 330,000 compounds, 0.71% hits; active means inhibition of at least 40% at 20 µM;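 further: plate controls were DMSO wells for no effect and DEVD-CHO caspase inhibitor wells for full effect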
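Material: reconstituted apoptosome with Apaf-1, cytochrome c, caspase-9, procaspase-3, dATP / Buffer or medium: pH 7.5 Hepes buffer with CHAPS, BSA, DTT / Also added: cytochrome c with DEVD-Rh110 / Schedule: compound with Apaf-1, dATP, procaspase-3 30 min, then 50 min reaction, room temperature / Technique: rhodamine 110 fluorescence at Ex 480/Em 540 nm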
SENP8 block-1 – blocks human SENP8 cleavage of Nedd8 substrate; inhibition, % at 20 µM; recombinant SENP8, Nedd8 substrate fluorescence; Q96LD8; 360,000 compounds, 0.64% hits; in the data active means inhibition mostly above about 40%, no sharp cut-off; inactive means mostly below about 27%
Target sequence (Q96LD8 whole entry, looked up): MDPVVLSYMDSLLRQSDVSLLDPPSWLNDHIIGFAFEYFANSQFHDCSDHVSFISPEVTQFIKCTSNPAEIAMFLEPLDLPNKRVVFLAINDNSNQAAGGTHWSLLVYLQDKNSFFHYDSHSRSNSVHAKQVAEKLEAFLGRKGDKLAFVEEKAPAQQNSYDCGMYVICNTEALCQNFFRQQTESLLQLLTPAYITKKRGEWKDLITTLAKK
SENP8 block-2 – SENP8 protease inhibition; Q96LD8; purified SENP8, Z-RLRGG-aminoluciferin cleavage, luminescence; inhibition, % at 10 µM; 330,000 compounds, 1.2% hits; AID 2540; in the data active means inhibition above about 50%
UBC13 inh – blocks human UBC13 polyubiquitin chain formation; inhibition, % at 20 µM; 330,000 compounds, 0.47% hits; P61088; AID 485273; TR-FRET; in the data active means inhibition above about 45%, passing the limit was not always enough
Apaf-1 inh conf – confirmation of Apaf-1 inhibitors. shares compounds with Apaf-1 inh. reconstituted apoptosome, caspase-3 DEVD-Rh110 fluorescence. inhibition, % at 20 µM. 1,800 compounds, 25% hits;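 active means mean inhibition of at least 40% at 20 µM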;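 further: plate controls were DMSO wells for no effect and DEVD-CHO caspase inhibitor control wells for full effect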
Rh110 quench – counter-screen for Apaf-1 inhibitors: fluorescence interference; shares compounds with Apaf-1 inh; Rh110 fluorescence interference, quenched caspase reaction; activation (fluorescence interference), % at 20 µM; 1,800 tested, under 10 active; AID 504615;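 active means signal rise of 40% or more at 20 µM, treated as a fluorescence artifact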
Apaf1 inh interf – Apaf-1 inhibitor counter-screen fluorescence artifact; fluorescence interference counterscreen, Apaf-1 assay format; IC50, µM; shares compounds with Apaf-1 inh; 460 tested, under 10 active; AID 588538; call rule not given here
* marks the source's active call; other numbers are inactive results.

Screening CCCCCCSc1cc(-c2nc3cnccn3c2NCCCC)ccc1OC returned SENP6 inh -3, SENP7 inh -1, Apaf-1 inh 46*, SENP8 block-1 inactive, SENP8 block-2 2, UBC13 inh 26, Apaf-1 inh conf 20 and Rh110 quench 17.
For CCOC(=O)c1nn(-c2ccc(C)cc2)c(=O)c2c(N)scc12 the results were SENP6 inh 22, SENP7 inh 8, Apaf-1 inh 37, SENP8 block-1 14, SENP8 block-2 3 and UBC13 inh -19.
For COc1ccc(/C=N/NC(=O)CCn2cnc(-c3ccccc3)c2-c2ccccc2)cc1 the results were SENP6 inh 5, SENP7 inh 13, Apaf-1 inh 54*, SENP8 block-1 4, SENP8 block-2 -5, UBC13 inh 11, Apaf-1 inh conf 44*, Rh110 quench 11 and Apaf1 inh interf >100.
`O=C(NCCOc1nc(N2CCCCC2)nc(N2CCCCC2)n1)Nc1ccccc1` gave SENP6 inh 2, SENP7 inh -8, Apaf-1 inh 41*, SENP8 block-1 9, SENP8 block-2 -4, UBC13 inh -9, Apaf-1 inh conf 15 and Rh110 quench 11.
Screening CCN1/C(=C/c2ccc3cc(C)ccc3[n+]2CC)Sc2cc(C)c(C)cc21 returned SENP6 inh -17, SENP7 inh -8, Apaf-1 inh 64*, SENP8 block-1 24, SENP8 block-2 -1, UBC13 inh 16, Apaf-1 inh conf 60*, Rh110 quench -19 and Apaf1 inh interf >100.
CCCc1ccc(C(O)c2ncc(-c3ccccc3F)[nH]2)cc1 (centres undefined) was read as SENP8 block-1 -2.
`O=[N+]([O-])c1ccc2c(c1)nnn2-c1ccccc1` gave SENP6 inh -22, SENP7 inh 3, Apaf-1 inh 9, SENP8 block-1 8, SENP8 block-2 -13 and UBC13 inh -4.
Cc1nn(-c2ccccc2)c(Cl)c1/C=C1\SC(=S)NC1=O was read as SENP6 inh 2, SENP7 inh 41, Apaf-1 inh -10, SENP8 block-1 19, SENP8 block-2 1 and UBC13 inh -11.
`CCN1C(=O)[C@H]2[C@@H](c3ccc(OC)cc3)N[C@]3(CCCN(Cc4ccc(Br)cc4)C3=O)[C@H]2C1=O` gave SENP8 block-1 8.
For CC1=C(C(=O)N(C(C)C)C(C)C)CC(CC(=O)NC(c2ccccc2)c2ccccc2)C(=O)N1CCCN1CCCC1=O (centres undefined) the results were SENP8 block-1 6.
For Cc1cccc2sc(N(CCCN(C)C)C(=O)c3ccc(S(=O)(=O)N4CCc5ccccc5C4)cc3)nc12 the results were SENP6 inh 15, SENP7 inh -5, Apaf-1 inh 63*, SENP8 block-1 6, SENP8 block-2 4, UBC13 inh 39, Apaf-1 inh conf 25 and Rh110 quench -6.
Screening CC(C(=O)NC(=O)NC1CCCCC1)N(C)CC(=O)Nc1ccc(F)c(F)c1F (centres undefined) returned SENP6 inh -15, SENP7 inh -2, Apaf-1 inh 46*, SENP8 block-1 7, SENP8 block-2 -1, UBC13 inh -4, Apaf-1 inh conf 13 and Rh110 quench 7.
For CCN1CCN(S(=O)(=O)c2ccc(Cl)c(C(=O)N(C)Cc3cccc(Cl)c3Cl)c2)CC1 the results were SENP6 inh -11, SENP7 inh -3, Apaf-1 inh 43*, SENP8 block-1 17, SENP8 block-2 -1, UBC13 inh 2, Apaf-1 inh conf 30 and Rh110 quench -1.
For CCN(CC)CCCN(C(=O)c1ccc(Br)cc1)c1nc(-c2ccc(OC)cc2)cs1 the results were SENP6 inh -13, SENP7 inh -5, Apaf-1 inh 27, SENP8 block-1 33, SENP8 block-2 -6 and UBC13 inh 26.
`CC1=C(C(=O)N(C)C)CC(CC(=O)NC(c2ccccc2)c2ccccc2)C(=O)N1Cc1ccc(F)cc1` (centres undefined) gave SENP8 block-1 2.
For CN1c2ccccc2C(C)(C)C12C=Cc1cc(O)ccc1O2 (centres undefined) the results were SENP6 inh -122, SENP7 inh -2, Apaf-1 inh 10, SENP8 block-1 18, SENP8 block-2 -90 and UBC13 inh -23.
`CS(=O)(=O)c1nc(-c2ccc(Br)cc2)cc(-c2ccccc2)c1C#N` gave SENP6 inh -38, SENP7 inh -1, Apaf-1 inh 47*, SENP8 block-1 -89, SENP8 block-2 -9, UBC13 inh 10, Apaf-1 inh conf 59*, Rh110 quench 4 and Apaf1 inh interf >100.
Screening Cc1ccc(C(=O)N/N=C/c2ccc(-c3ccc(Br)cc3[N+](=O)[O-])o2)o1 returned SENP6 inh 18, SENP7 inh -4, Apaf-1 inh 42*, SENP8 block-1 -33, SENP8 block-2 9, UBC13 inh -38, Apaf-1 inh conf 27 and Rh110 quench -5.
For CN(C)S(=O)(=O)c1cccc(NC(=O)COC(=O)/C=C/c2ccco2)c1 the results were SENP6 inh -19, SENP7 inh -2, Apaf-1 inh 95*, SENP8 block-1 16, SENP8 block-2 -13, UBC13 inh -7, Apaf-1 inh conf 6 and Rh110 quench 1.
`Fc1ccc(CSc2ccc(-c3cccs3)nn2)cc1` gave SENP6 inh -18, SENP7 inh 12, Apaf-1 inh 1, SENP8 block-1 15, SENP8 block-2 -14 and UBC13 inh -4.
OCCCNc1ncnc2c1ncn2[C@H]1CN(Cc2ccco2)C[C@@H](CO)O1 was read as SENP8 block-1 0.
For O=S(=O)(c1ccccc1)c1ccc(NCc2ccco2)cc1 the results were SENP6 inh 18, SENP7 inh 7, Apaf-1 inh -8, SENP8 block-1 -92, SENP8 block-2 6 and UBC13 inh 3.
`CC(C)n1ncc2c(C(=O)Nc3ccc(S(C)(=O)=O)cc3)cc(C3CC3)nc21` gave SENP6 inh -23, SENP7 inh -2, Apaf-1 inh 10, SENP8 block-1 -99, SENP8 block-2 -7 and UBC13 inh -8.
Screening COc1ccc(CC(=O)N(C)CC(=O)Nc2ccccc2C(F)(F)F)cc1S(=O)(=O)N1CCOCC1 returned SENP6 inh -4, SENP7 inh 9, Apaf-1 inh 46*, SENP8 block-1 7, SENP8 block-2 -1, UBC13 inh 8, Apaf-1 inh conf 37 and Rh110 quench 2.
Screening COc1cc2ccccc2cc1C(=O)N/N=C/c1cccs1 returned SENP8 block-1 -50.
For O=C(Nc1ccc2nc(-c3ccco3)c(-c3ccco3)nc2c1)NC1CC1 the results were SENP6 inh -99, SENP7 inh -6, Apaf-1 inh 47*, SENP8 block-1 -490, SENP8 block-2 9, UBC13 inh inconclusive, Apaf-1 inh conf 33 and Rh110 quench 5.
